KDM4C inh: inhibitors of GASC-1 (KDM4C) histone demethylase, primary screen, biochemical, single concentration HTS; Lysine-specific demethylase 4C (Homo sapiens), Q9H3R0; 96,000 tested, 0.15% active; inhibition, % at 12.5 µM; GST-KDM4C 2-372, H3K9me3 peptide, LANCE TR-FRET; AID 720574, 2013;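 active = mean replicate inhibition above about 25%, with at least 55% of replicates also reaching it, limit read from the data, passing the limit was not always enough; inconclusive = only one of those two conditions met; inactive = neither condition met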
Target sequence (Q9H3R0 2-372 limits assumed): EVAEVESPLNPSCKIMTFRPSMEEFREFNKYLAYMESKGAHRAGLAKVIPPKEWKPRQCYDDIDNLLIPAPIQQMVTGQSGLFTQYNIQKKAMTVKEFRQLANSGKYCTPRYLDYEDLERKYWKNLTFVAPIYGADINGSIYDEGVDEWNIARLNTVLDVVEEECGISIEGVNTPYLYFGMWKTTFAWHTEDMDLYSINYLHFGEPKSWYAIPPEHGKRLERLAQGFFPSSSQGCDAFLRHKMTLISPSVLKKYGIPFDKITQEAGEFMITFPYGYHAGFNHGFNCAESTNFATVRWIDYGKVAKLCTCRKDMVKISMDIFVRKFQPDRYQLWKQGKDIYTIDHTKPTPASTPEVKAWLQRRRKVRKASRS
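System: N-terminal GST-fused human GASC-1 (KDM4C) fragment, residues 2-372 / Amount: 10 nM GST-KDM4C in enzyme reaction / Also added: H3K9me3 peptide with Fe(II)/2OG / Times: 30 min demethylation and 1 h detection at room temperature / Signal: LANCE TR-FRET / Read-out basis: Fall in 671/618 emission ratio as inhibition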
Pf Dd2 growth: P. falciparum Dd2 growth inhibitors, primary screen, SYBR Green fluorescence, single dose replicates. 94,000 tested, 2.3% active. 72 h; hits give low values. activity change, % at 10 µM. AID 1159554, 2015; in the data active = activity change below about -80%; inconclusive = no clear call, values can overlap the other calls
IDH1 mut inh: inhibitors of IDH1 R132H reductase, primary screen, biochemical, plate reader, single point; diaphorase/resazurin fluorescence, 60 min; 70,000 tested, 0.18% active; inhibition, % at 10 µM; AID 624101, 2012; Isocitrate dehydrogenase [NADP] cytoplasmic (Homo sapiens), O75874; in the data active = inhibition above about 34%; inconclusive = no clear call, values can overlap the other calls; inactive = below about 11%;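 note: 0% = DMSO and 100% = no enzyme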
An asterisk follows results filed as active; ? = inconclusive; . = no result given. This is one part of a sample in which hits are shown more often than they occur.

SMILES | KDM4C inh | Pf Dd2 growth | IDH1 mut inh
C[C@H]1CN([C@@H](C)CO)C(=O)c2cccc(NS(=O)(=O)c3ccccc3)c2O[C@@H]1CN(C)S(=O)(=O)c1ccc(Cl)cc1 | 1 | 31 | .
C[C@@H]1CN([C@@H](C)CO)S(=O)(=O)c2ccc(-c3ccccc3)cc2O[C@H]1CN(C)C(=O)Nc1ccccc1F | -1 | -38 | 2
O=C(C[C@@H]1CC[C@H]2[C@@H](COC[C@@H](O)CN2C(=O)Nc2ccc(Cl)c(Cl)c2)O1)NCc1ccc(Cl)cc1 | -2 | -5 | .
COc1ccc(S(=O)(=O)Nc2ccc3c(c2)C(=O)N([C@@H](C)CO)C[C@H](C)[C@@H](CN(C)Cc2ccc(Cl)c(Cl)c2)OCCCC[C@@H](C)O3)cc1 | 0 | -91* | 0
CN(C)Cc1cn(CC[C@H]2CC[C@H](NS(=O)(=O)c3ccc(-c4ccccc4)cc3)[C@H](CO)O2)nn1 | 0 | 10 | 0
CO[C@@H]1CN(C)C(=O)c2cc(NC(=O)c3cccc(F)c3)ccc2OC[C@H](C)N(CC2CC2)C[C@@H]1C | -2 | 19 | 0
C[C@@H]1CN([C@@H](C)CO)C(=O)c2cccc(NC(=O)NC3CCCCC3)c2O[C@@H]1CN(C)S(=O)(=O)c1ccc(F)cc1 | -1 | -31 | 1
C[C@H](CO)N1C[C@H](C)[C@@H](CN(C)S(=O)(=O)c2ccc(F)cc2)Oc2cc(C#Cc3ccc(F)cc3)ccc2S1(=O)=O | -2 | -48 | -2
C/C=C/c1ccc2c(c1)[C@@H]1[C@@H](CCN1C(=O)C1CCCC1)[C@H](CO)N2 | -1 | -80 | .
COc1ccc(C#Cc2ccc3c(c2)[C@@H]2[C@@H](CCN2C(=O)C2CCC2)[C@@H](CO)N3)cc1 | 4 | -75 | .
C[C@@H]1CN([C@@H](C)CO)C(=O)c2cccc(NS(=O)(=O)c3cccs3)c2O[C@H]1CN(C)Cc1ccc(Cl)c(Cl)c1 | -2 | -27 | 2
COc1ccc(CN2C[C@@H](C)[C@H](OC)CN(C)C(=O)c3ccc(NC(=O)c4nc5ccccc5s4)cc3OC[C@@H]2C)cc1 | 0 | -70 | 0
C[C@H](O)C#Cc1cnc2c(c1)C(=O)N([C@@H](C)CO)C[C@@H](C)[C@@H](CN(C)Cc1ccc(-c3ccccc3)cc1)O2 | 0 | -16 | .
C[C@H]1CCCCO[C@H](CN(C)C(=O)Nc2cccc3ccccc23)[C@@H](C)CN([C@@H](C)CO)C(=O)c2cc(NC(=O)c3ccncc3)ccc2O1 | -1 | -76 | 2
C[C@H]1CN([C@@H](C)CO)C(=O)c2cc(C#Cc3ccccn3)cnc2O[C@H]1CN(C)C(=O)CCN1CCCCC1 | 1 | 38 | -3
C[C@@H]1CN([C@H](C)CO)C(=O)c2cccc(NC(=O)c3ccc(-c4nccs4)cc3)c2O[C@H]1CN(C)Cc1ccc(-c2ccccc2)cc1 | -4 | -82* | .
C[C@H]1CCCCO[C@@H](CN(C)Cc2ccc3c(c2)OCO3)[C@@H](C)CN([C@@H](C)CO)C(=O)c2cc(NC(=O)Nc3ccc(C(F)(F)F)cc3)ccc2O1 | -1 | -89* | 1
COc1ccc(CN2C[C@@H](C)[C@H](OC)CN(C)C(=O)c3ccc(NC(=O)c4nc5ccccc5s4)cc3OC[C@H]2C)cc1 | 1 | -88* | -1
CCCNC(=O)N(C)C[C@@H]1Oc2ncc(C#C[C@H](C)O)cc2C(=O)N([C@@H](C)CO)C[C@@H]1C | 0 | 22 | 1
C[C@@H]1CCCCO[C@@H](CN(C)S(=O)(=O)c2cccs2)[C@@H](C)CN([C@H](C)CO)C(=O)c2cc(NC(=O)Cc3ccccc3)ccc2O1 | -1 | -54 | 1
C[C@@H]1CCCCO[C@@H](CN(C)S(=O)(=O)c2cccs2)[C@@H](C)CN([C@@H](C)CO)C(=O)c2cc(NC(=O)Nc3ccc4c(c3)OCO4)ccc2O1 | 2 | -67 | .
C[C@@H]1CN([C@H](C)CO)C(=O)c2cc(NC(=O)Nc3cccc4ccccc34)ccc2O[C@@H](C)CCCCO[C@@H]1CN(C)C(=O)C1CCCCC1 | -1 | -91* | .
CO[C@@H]1CN(C)C(=O)c2cc(NC(=O)Nc3ccc(Cl)c(Cl)c3)ccc2OC[C@H](C)NC[C@@H]1C | -3 | -67 | .
CCCN(C)C[C@@H]1Oc2cc(C#Cc3ccccc3OC)ccc2S(=O)(=O)N([C@@H](C)CO)C[C@@H]1C | 0 | -39 | -4
C[C@H](CO)N1C[C@H](C)[C@H](CN(C)Cc2ccncc2)Oc2c(NS(C)(=O)=O)cccc2C1=O | 0 | 25 | 1
SMILES | KDM4C inh | Pf Dd2 growth | IDH1 mut inh
COc1ccc(C#Cc2cnc3c(c2)C(=O)N([C@@H](C)CO)C[C@H](C)[C@H](CN(C)C)O3)cc1 | 28* | -32 | 0
COc1ccc2c3c([nH]c2c1)[C@H](CO)N(C(=O)Cc1ccccc1)CC31CCN(C)CC1 | 1 | -14 | .
C[C@@H]1CN([C@@H](C)CO)S(=O)(=O)c2ccc(/C=C/c3ccccc3)cc2O[C@H]1CN(C)C(=O)Nc1ccc(F)cc1 | 0 | -73 | 0
COc1ccc(C#Cc2ccc3c(c2)[C@@H]2[C@@H](CCN2C(=O)C2CCC2)[C@H](CO)N3)cc1 | -4 | -87* | .
C[C@H]1CN([C@@H](C)CO)S(=O)(=O)c2ccc(-c3ccc(C#N)cc3)cc2O[C@H]1CN(C)CC1CC1 | 0 | -91* | -1
Cc1ccccc1S(=O)(=O)N1CCCCN2[C@H](CO)[C@H](c3ccc(-c4ccccc4)cc3)[C@H]2C1 | . | -82* | .
COc1ccc(CN(C)C[C@H]2OCc3cn(nn3)CCCC(=O)N([C@H](C)CO)C[C@@H]2C)cc1 | 0 | 22 | 1
COCC(=O)N1C[C@@H](C)[C@H](OC)CN(C)C(=O)c2ccc(NC(=O)c3ccc(-c4ccccc4)cc3)cc2OC[C@H]1C | -2 | -62 | 0
C[C@@H]1CN([C@@H](C)CO)S(=O)(=O)c2ccc(-c3ccc(C#N)cc3)cc2O[C@@H]1CN(C)CC1CC1 | -1 | -77 | .
O=C(Nc1ccc2c(c1)OCO2)N[C@H]1CC[C@@H](CCNC(=O)C2CCCC2)O[C@@H]1CO | 4 | 6 | 0
C[C@@H]1CN([C@H](C)CO)S(=O)(=O)c2ccc(-c3ccc(C#N)cc3)cc2O[C@@H]1CN(C)C(=O)C1CC1 | -1 | -11 | 1
Cc1ccc(S(=O)(=O)N(C)C[C@H]2Oc3cc(C#Cc4ccncc4)ccc3S(=O)(=O)N([C@@H](C)CO)C[C@H]2C)cc1 | . | -82* | -1
COc1ccc(S(=O)(=O)Nc2cccc3c2O[C@H](CN(C)Cc2ccc(C(=O)Nc4ccccc4N)cc2)[C@@H](C)CN([C@H](C)CO)C3=O)cc1 | -4 | -31 | .
COc1cccc(NC(=O)N(C)C[C@H]2Oc3cc(C#Cc4ccccc4)ccc3S(=O)(=O)N([C@H](C)CO)C[C@@H]2C)c1 | . | -84* | -2
CCCNC(=O)N1CC2(C1)CN(S(C)(=O)=O)[C@@H](CO)c1c2c2ccc(OC)cc2n1C | 0 | 43 | .
CO[C@H]1CN(C)C(=O)c2cc(NC(=O)C3CC3)ccc2OC[C@H](C)N(Cc2cc(F)ccc2F)C[C@H]1C | -3 | -88* | 0
COc1cccc(S(=O)(=O)N(C)C[C@@H]2Oc3ncc(C#Cc4ccc(OC)c(OC)c4)cc3C(=O)N([C@H](C)CO)C[C@@H]2C)c1 | -3 | -92* | 1
